ChEMBL document CHEMBL1155063 (Bioorg Med Chem, 2008)
Calls of active or inactive are those of the source. The calls are words filed in the database; no cut-off is given here.

What was measured:
[1] = target: T1, Telomerase reverse transcriptase (Homo sapiens, UniProt O14746); assay: Inhibition of telomerase in human H1299 cells at 1 to 20 uM by TRAP assay; assay type: cell-based
In short: (§1)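 Modified TRAP assay using 2 µg total lysate from H1299 lung cancer cells as the telomerase source. Compounds were tested at 1, 5, 10 and 20 µM. Products were resolved on 10% polyacrylamide gels and stained with SYBR Green. A Taq-polymerase internal control was included, along with positive and negative controls.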

[2] = target: T1, Telomerase reverse transcriptase; assay: Inhibition of G-quadruplex-induced human TERT in H1299 cells by TRAP assay; assay type: cell-based; in short: as §1

T1 sequence (O14746 whole entry): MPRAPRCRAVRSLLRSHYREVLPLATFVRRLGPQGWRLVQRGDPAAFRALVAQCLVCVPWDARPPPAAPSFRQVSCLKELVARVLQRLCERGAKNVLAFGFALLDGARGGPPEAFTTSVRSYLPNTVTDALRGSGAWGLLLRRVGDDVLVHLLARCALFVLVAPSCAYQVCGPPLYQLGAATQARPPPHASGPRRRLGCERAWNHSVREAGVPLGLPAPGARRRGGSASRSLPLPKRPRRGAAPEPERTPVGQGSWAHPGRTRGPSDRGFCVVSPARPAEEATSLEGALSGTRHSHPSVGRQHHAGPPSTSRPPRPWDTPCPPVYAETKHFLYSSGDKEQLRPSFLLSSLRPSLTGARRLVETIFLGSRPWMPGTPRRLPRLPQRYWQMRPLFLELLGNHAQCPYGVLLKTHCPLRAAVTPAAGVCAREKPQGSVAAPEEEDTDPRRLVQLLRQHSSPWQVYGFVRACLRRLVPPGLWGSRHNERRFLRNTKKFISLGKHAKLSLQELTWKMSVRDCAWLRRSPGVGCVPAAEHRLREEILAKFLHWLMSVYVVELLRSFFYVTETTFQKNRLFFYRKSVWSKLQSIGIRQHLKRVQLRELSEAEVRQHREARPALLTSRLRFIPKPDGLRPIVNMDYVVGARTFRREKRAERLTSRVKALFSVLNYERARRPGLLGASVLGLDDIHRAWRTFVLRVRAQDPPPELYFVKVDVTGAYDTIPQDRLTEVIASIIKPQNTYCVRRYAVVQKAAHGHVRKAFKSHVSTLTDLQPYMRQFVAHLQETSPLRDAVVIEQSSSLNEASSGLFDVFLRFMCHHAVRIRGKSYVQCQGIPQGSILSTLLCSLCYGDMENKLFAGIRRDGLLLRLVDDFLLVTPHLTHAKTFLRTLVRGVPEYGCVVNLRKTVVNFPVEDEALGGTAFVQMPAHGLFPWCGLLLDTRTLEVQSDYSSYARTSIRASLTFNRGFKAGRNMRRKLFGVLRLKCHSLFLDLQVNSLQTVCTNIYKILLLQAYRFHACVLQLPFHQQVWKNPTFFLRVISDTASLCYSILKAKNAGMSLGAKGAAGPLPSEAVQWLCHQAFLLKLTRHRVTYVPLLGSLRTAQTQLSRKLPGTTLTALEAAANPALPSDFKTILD

| Activity [1] | IC50 [2] | Compound |
| --- | --- | --- |
| Active | – | CCN(CC)CCC(=O)Nc1ccc2c(c1)C(=O)c1cc(NC(=O)CCN(CC)CC)ccc1C2=O |
| Active | 6.7 µM | O=C(CCN1CCCC1)Nc1ccc2c(c1)C(=O)c1cc(NC(=O)CCN3CCCC3)ccc1C2=O |
